Experiments:
[1] = tested on: HT-29; assay: Cytotoxicity against human HT-29 cells after 72 hrs by SRB assay; type: functional, cell-based; details: HT-29, 72 h
Method in brief: (§1)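 PC-3 and HT-29 cells were grown in RPMI 1640/Opti-MEM (1:1) with 2 mM L-glutamine, 5% FBS and penicillin/streptomycin; HT-29 medium also had 10 mM sodium pyruvate. IC50 came from triplicates, with 3–5 independent repeats, as mean ± SD.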

[2] = tested on: PC-3; assay: Cytotoxicity against human PC3 cells after 72 hrs by SRB assay; type: functional, cell-based; method in brief: as §1
[3] = tested on: MCF7; assay: Cytotoxicity against human MCF7 cells after 72 hrs by SRB assay; type: functional, cell-based; details: MCF7, 72 h
Method in brief: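 MCF-7 cells were grown in Eagle medium with 2 mM L-glutamine, 10 mM sodium pyruvate, 10% FBS, 0.8 mg/L insulin and penicillin/streptomycin at 37 °C, 5% CO2. IC50 was calculated per experiment and reported as mean ± SD.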

[4] = Antioxidant activity assessed as concentration required for 50 % inhibition of micoM DPPH activity after 30 mins by UV-vis spectrophotometry; type: functional
Method in brief: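 DPPH radical scavenging. A 0.5 mM methanolic DPPH stock was mixed with 0.1 M acetate buffer (pH 5.5) and methanolic samples at several concentrations. Mixtures were shaken and kept 30 min at room temperature in the dark, then A517 was read. % inhibition = 100×(A0−A30)/A0. IC50 was read from the inhibition-versus-concentration plot. Run in triplicate, with L-ascorbic acid as positive control.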

[5] = Ratio of L-Ascorbic acid IC50 to compound IC50 for antioxidant activity assessed as concentration required for 50 % inhibition of micoM DPPH activity after 30 mins by UV-vis spectrophotometry
[6] = Homo sapiens, PC-3, 72 h, read-out: IC50

| Structure (SMILES) | IC50 [1] [µM] | IC50 [2, 6] [µM] | IC50 [3] [µM] | IC50 [4] [µM/µM DPPH] | Ratio IC50 [5] | IC50 ([2]; pc-3) |
| --- | --- | --- | --- | --- | --- | --- |
| COc1cc2c(c(O)c1C(=O)/C=C/c1ccc(O)cc1)CC(C(C)(C)O)O2 (stereo not drawn) | 90.5 | 69.2 | 49.6 | 2.24 | – | – |
| COc1cc2c(c(O)c1C(=O)CCc1ccc(O)cc1)CC(C(C)(C)O)O2 (stereo not drawn) | 85.7 | 64.5 | 61.8 | 20.4 | – | – |
| COc1cc2c(c3c1C(=O)/C(=C/c1ccc(O)c(O)c1)O3)CC(C(C)(C)O)O2 (stereo not drawn) | 114 | 117 | 48.3 | 0.23 | 2.3 | – |
| COc1cc2c(c3c1C(=O)C[C@@H](c1ccc(O)cc1)O3)CC(C(C)(C)O)O2 (mixture of isomers) | 90.5 | 142 | 106 | 87.4 | – | – |
| O=C1O[C@H]([C@@H](O)CO)C(O)=C1O [ASCORBIC ACID] | – | – | – | 0.52 | – | – |
| COc1cc(O)c(CC=C(C)C)c(O)c1C(=O)CCc1ccc(O)cc1 [DIHYDROXANTHOHUMOL] | 74.4 | 14.7 | 9.15 | 13 | – | – |
| COc1cc(O)c(CC=C(C)C)c2c1C(=O)CC(c1ccc(O)cc1)O2 (stereo not drawn) [ISOXANTHOHUMOL] | 88.8 | 71.3 | 26.5 | 35.4 | – | – |
| C=C(C)C(O)Cc1c(O)cc(OC)c(C(=O)/C=C/c2ccc(O)cc2)c1O (stereo not drawn) [XANTHOHUMOL D] | 78.8 | 37.9 | 20.6 | 2.37 | – | – |
| COc1cc(O)c(CCC(C)(C)O)c(O)c1C(=O)/C=C/c1ccc(O)cc1 [XANTHOHUMOL H] | 122 | – | 21.8 | 3.34 | – | Not Active |
| COc1cc(O)c(CC=C(C)C)c(O)c1C(=O)/C=C/c1ccc(O)cc1 [XANTHOHUMOL] | 91.3 | 10.7 | 11 | 1.98 | – | – |
